Measurements from ChEMBL document CHEMBL4406847, “Tryptoline-based benzothiazoles re-sensitize MRSA to β-lactam antibiotics” (Bioorg Med Chem, 2019).
Converted amounts (≈) assume the structure as drawn. The source made the active and inactive calls. No cut-off for these calls is given here.

How the values were obtained:
Staphylococcus aureus [1] = assay: Potentiation of cefazolin induced antibacterial activity against methicillin resistant Staphylococcus aureus ATCC BAA-44 assessed as minimum resensitizing concentration after 18 hrs by broth microdilution method; format: functional; conditions: ATCC BAA-44, 18 h, read-out: MEC
Outline: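 Compound titrated in the presence of cefazolin at its CLSI breakpoint (8 μg/mL); MRC is the compound concentration at which no overnight growth occurs, in μg/mL; confirmed in triplicate.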

HeLa = assay: Cytotoxicity against human HeLa cells assessed as cell growth inhibition measured after 24 hrs by Celltiter Glo luminescent assay; format: cell-based; conditions: hela, 24 h
Staphylococcus aureus [2] = assay: Antibacterial activity against methicillin resistant Staphylococcus aureus ATCC BAA-44 after 18 hrs by broth microdilution method; format: functional; conditions: ATCC BAA-44, 18 h
Outline: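 Compound alone, MIC by standard CLSI broth microdilution; lowest concentration with no growth, reported in μg/mL; confirmed in triplicate.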

Staphylococcus aureus [3] = assay: Ratio of MIC for antibacterial activity against methicillin resistant Staphylococcus aureus ATCC BAA-44 to MEC for potentiation of cefazolin induced antibacterial activity against methicillin resistant Staphylococcus aureus ATCC BAA-44; format: functional
Outline: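 Compound MIC alone (CLSI broth microdilution) divided by its MRC with cefazolin at the 8 μg/mL breakpoint, both against MRSA BAA-44; each confirmed in triplicate.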

Staphylococcus aureus [4] = assay: Antibacterial activity against methicillin resistant Staphylococcus aureus ATCC BAA-44 at 128 to 256 ug/ml after 18 hrs by broth microdilution method; format: functional, organism-based

Structure (SMILES) | minimal effective concentration (Staphylococcus aureus [1]) [µg/mL] | GI50 (HeLa) [µg/mL] | MIC (Staphylococcus aureus [2]) [µg/mL] | Ratio (Staphylococcus aureus [3]) | Activity (Staphylococcus aureus [4])
Clc1ccc2[nH]c3c(c2c1)CCN(c1nc2c(Cl)c(Cl)c(Cl)cc2s1)C3 | 1 | 11.7 (≈ 26.4 µM) | 2 (≈ 4.51 µM) |  | 
CNc1cc(C(F)(F)F)c2nc(N3CCc4c([nH]c5ccc(Cl)cc45)C3)sc2c1 | 2 | 15.4 (≈ 35.2 µM) | > 32 |  | 
Clc1ccc2[nH]c3c(c2c1)CCN(c1nc2c(Cl)cc(Br)cc2s1)C3 | 8 | 22 (≈ 48.5 µM) | > 32 |  | 
NCC1CN(c2nc3ccc(Cl)cc3s2)Cc2[nH]c3ccc(Cl)cc3c21 (racemic) | 1 | 1.5 (≈ 3.72 µM) |  |  | 
C[N+](C)(C)CC1CN(c2nc3ccc(Cl)cc3s2)Cc2[nH]c3ccc(Cl)cc3c21.[I-] (racemic) | 4 | 18 | 8 |  | 
Cc1ccc2nc(N3CCc4c([nH]c5ccc(Cl)cc45)C3)sc2c1 | > 64 |  |  | 0 | 
Clc1ccc2c3c([nH]c2c1)CN(c1nc2ccc(Cl)cc2s1)CC3 | > 64 |  |  |  | 
CN(C)CC1CN(c2nc3ccc(Cl)cc3s2)Cc2[nH]c3ccc(Cl)cc3c21 (racemic) | 1 | 5.2 (≈ 12.1 µM) | 2 (≈ 4.64 µM) |  | 
Cn1c(N2CCc3c([nH]c4ccc(Cl)cc34)C2)nc2ccc(C(F)(F)F)cc21 | > 64 |  |  |  | 
COC(=O)C1CN(c2nc3ccc(Cl)cc3s2)Cc2[nH]c3ccc(Cl)cc3c21 (racemic) | 1 | 6.6 (≈ 15.3 µM) | > 32 | 32 | 
Clc1ccc2[nH]c3c(c2c1)CCN(c1nc2ccccc2o1)C3 | > 64 |  |  | 0 | 
N=CNCC1CN(c2nc3ccc(Cl)cc3s2)Cc2[nH]c3ccc(Cl)cc3c21 (racemic) | 2 | 3.8 (≈ 8.83 µM) | 4 (≈ 9.29 µM) |  | 
FC(F)(F)c1ccc2nc(N3CCc4c([nH]c5ccc(Cl)cc45)C3)sc2c1 | 0.5 | 4.6 (≈ 11.3 µM) | > 64 |  | 
Cc1nnc(SCC2=C(C(=O)O)N3C(=O)[C@@H](NC(=O)Cn4cnnn4)[C@H]3SC2)s1 |  |  |  |  | Active
Clc1ccc2nc(N3CCc4c([nH]c5c(Cl)cccc45)C3)sc2c1 | 16 |  | > 16 |  | 
FC(F)(F)c1cccc2sc(N3CCc4c([nH]c5ccc(Cl)cc45)C3)nc12 | 1 | 8 (≈ 19.6 µM) | > 32 | 32 | 
Clc1ccc2[nH]c3c(c2c1)CCN(c1nc2c(Cl)cccc2s1)C3 | 2 | 27.7 (≈ 74 µM) | > 64 | 32 | 
Clc1ccc2nc(N3CCc4c([nH]c5ccc(Cl)cc45)C3)sc2c1 | 2 | 13.2 (≈ 35.3 µM) | > 64 | 32 | 
Clc1ccc2nc(N3CCc4c([nH]c5ccc(Cl)cc45)C3)oc2c1 | > 64 |  |  | 0 | 
Cn1c(N2CCc3c([nH]c4ccc(Cl)cc34)C2)nc2ccc(Cl)cc21 | > 64 |  |  |  | 
Fc1ccc2[nH]c3c(c2c1)CCN(c1nc2ccc(Cl)cc2s1)C3 | > 64 |  |  |  | 
Cl.NCCSCC1CN(c2nc3ccc(Cl)cc3s2)Cc2[nH]c3ccc(Cl)cc3c21 (racemic) | 1 | 3.8 |  |  | 
Clc1ccc2sc(N3CCc4c([nH]c5ccc(Cl)cc45)C3)nc2c1 | > 64 |  |  | 0 | 
Clc1cc(Cl)c2nc(N3CCc4c([nH]c5ccc(Cl)cc45)C3)sc2c1 | 1 | 16.1 (≈ 39.4 µM) | 2 (≈ 4.89 µM) |  | 
Cn1c(N2CCc3c([nH]c4ccc(Cl)cc34)C2)nc2ccccc21 | > 64 |  |  |  | 
CO/N=C(\C(=O)N[C@@H]1C(=O)N2C(C(=O)O)=C(COC(N)=O)CS[C@H]12)c1ccco1 |  |  |  |  | Active
COc1ccc2[nH]c3c(c2c1)CCN(c1nc2ccc(Cl)cc2s1)C3 | > 64 |  |  |  | 
FC(F)(F)c1cc(Br)cc2sc(N3CCc4c([nH]c5ccc(Cl)cc45)C3)nc12 | 0.5 | 5.9 (≈ 12.1 µM) | 4 (≈ 8.22 µM) |  | 

Structure (SMILES) | minimal effective concentration (Staphylococcus aureus [1]) [µg/mL] | GI50 (HeLa) [µg/mL] | MIC (Staphylococcus aureus [2]) [µg/mL] | Ratio (Staphylococcus aureus [3]) | Activity (Staphylococcus aureus [4])
OCC1CN(c2nc3ccc(Cl)cc3s2)Cc2[nH]c3ccc(Cl)cc3c21 (racemic) | 2 | 10.8 (≈ 26.7 µM) |  |  | 
Cl.NCC(=O)Nc1cc(Cl)c2nc(N3CCc4c([nH]c5ccc(Cl)cc45)C3)sc2c1 | 2 | 14.8 |  |  | 
Clc1ccc2[nH]c3c(c2c1)CCN(c1nc2ccccc2s1)C3 | > 64 |  |  | 0 | 
Cl.Nc1cc(C(F)(F)F)c2nc(N3CCc4c([nH]c5ccc(Cl)cc45)C3)sc2c1 | 2 | 32 | 16 |  | 
NCCNCC1CN(c2nc3ccc(Cl)cc3s2)Cc2[nH]c3ccc(Cl)cc3c21 (racemic) | 2 | 2.4 (≈ 5.38 µM) |  |  | 
S=C(Nc1ccc(Cl)cc1)N1CCc2c([nH]c3ccc(Cl)cc23)C1 | 2 |  | 4 (≈ 10.6 µM) | 2 | 
Cl.NCCNc1cc(C(F)(F)F)c2nc(N3CCc4c([nH]c5ccc(Cl)cc45)C3)sc2c1 | 1 | 7.4 |  |  | 
COCOCC1CN(c2nc3ccc(Cl)cc3s2)Cc2[nH]c3ccc(Cl)cc3c21 (racemic) | 2 | 7 (≈ 15.6 µM) |  |  | 
Oc1cc(Cl)c2nc(N3CCc4c([nH]c5ccc(Cl)cc45)C3)sc2c1 | 8 | 5.5 (≈ 14.1 µM) | > 32 |  | 
NCCOc1cc(Cl)c2nc(N3CCc4c([nH]c5ccc(Cl)cc45)C3)sc2c1 | 4 |  | 8 (≈ 18.5 µM) |  | 
FC(F)(F)c1ccc2nc(N3CCc4c([nH]c5ccc(Cl)cc45)C3)oc2c1 | > 64 |  |  | 0 | 
O=C(O)C1CN(c2nc3ccc(Cl)cc3s2)Cc2[nH]c3ccc(Cl)cc3c21 (racemic) | 16 | 65 (≈ 155 µM) | 32 (≈ 76.5 µM) | 0 | 
Clc1ccc2[nH]c3c(c2c1)CCN(c1nc2cccc(Cl)c2s1)C3 | 1 | 6.7 (≈ 17.9 µM) | 4 (≈ 10.7 µM) |  | 
Nc1ccc2nc(N3CCc4c([nH]c5ccc(Cl)cc45)C3)sc2c1 | > 64 |  |  |  | 
Clc1ccc2[nH]c3c(c2c1)CCN(c1nc2ccc(Br)cc2s1)C3 | 2 | 5.1 (≈ 12.2 µM) | > 64 |  | 
Clc1ccc2nc(N3CCc4c([nH]c5ccc(Br)cc45)C3)sc2c1 | 1 |  | 4 (≈ 9.55 µM) |  | 
CN(C)C(=O)C1CN(c2nc3ccc(Cl)cc3s2)Cc2[nH]c3ccc(Cl)cc3c21 (racemic) | > 32 |  |  | 0 | 
CCOC(=O)C1c2[nH]c3ccc(Cl)cc3c2CCN1c1nc2ccc(Cl)cc2s1 (stereo unspecified) | > 64 |  |  |  | 
FC(F)(F)Oc1ccc(NC(=S)N2CCc3c([nH]c4ccc(Cl)cc34)C2)cc1 | 1 |  |  | 2 | 
COc1cc(Cl)c2nc(N3CCc4c([nH]c5ccc(Cl)cc45)C3)sc2c1 | > 32 |  |  |  | 
Clc1ccc2[nH]c3c(c2c1)CCN(c1nc2ncccc2s1)C3 | > 64 |  |  |  | 
FC(F)(F)c1cnc2nc(N3CCc4c([nH]c5ccc(Cl)cc45)C3)sc2c1 | > 64 |  |  |  | 
Clc1ccc2nc(N3CCc4c([nH]c5cccc(Cl)c45)C3)sc2c1 | 16 |  | > 16 |  | 
CCOC(=O)c1ccc2nc(N3CCc4c([nH]c5ccc(Cl)cc45)C3)sc2c1 | > 64 |  |  |  | 
CCn1c2c(c3cc(Cl)ccc31)CCN(c1nc3ccc(Cl)cc3s1)C2 | > 64 |  |  |  | 
FC(F)(F)Oc1ccc2nc(N3CCc4c([nH]c5ccc(Cl)cc45)C3)sc2c1 | 1 | 7.3 (≈ 17.2 µM) |  | 0 | 
FC(F)(F)c1ccc(NC(=S)N2CCc3c([nH]c4ccc(Cl)cc34)C2)cc1 | 1 |  | 2 (≈ 4.88 µM) | 2 | 
